# In the library only some 2% were active in any assay of this set; here they are far more common.
# PG9 binder: binders of HIV-1 gp120 antibody PG9, primary screen, biochemical, TR-FRET; TR-FRET gp120-PG9 antibody binding; inhibition, % at 6.7 µM; 360,000 compounds, 0.43% hits; in the data active = inhibition above about 8.5%
# NR2E3 ag-1: inhibitors of NR2E3-RetCOR corepressor binding, primary screen, NR2E3 agonist project, biochemical, TR-FRET, GST-NR2E3, biotin-RetCOR | Photoreceptor-specific nuclear receptor (Homo sapiens), Q9Y5X4 | 1536-well | inhibition of corepressor binding, % at 4.78 µM | 320,000 compounds, 0.12% hits | AID 2300, 2010;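 active = percent inhibition above the cutoff of mean plus 3 SD of all tested compounds, set per screening campaign, cut at about 20% in these data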
#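 Material: NR2E3–RetCOR corepressor complex | Quantity: 1.35 nM GST-tagged NR2E3 final | Schedule: 5 h at 4 °C | Replication: Singlicate compound wells | Reagent: RetCOR corepressor, biotinylated, 7 nM | Controls: Biotin wells as high control, 0.6% DMSO wells as low control | Signal: TR-FRET, Eu(K)-anti-GST donor, streptavidin-D2 acceptor, ex 340, em 617/671 nm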
# Neddyl block: inhibitors of cullin neddylation, primary screen, biochemical, TR-FRET, uHTS, NAE and Ubc12. 360,000 compounds, 0.58% hits. AID 651699, 2012. calls only at 25 µM; in the data active = inhibition above about 36%
# NR2E3 ag-2: NR2E3 agonists in two-hybrid cells, primary screen, cell-based, luminescence, CHO-S, Gal4-NCOR/VP16-NR2E3; 360,000 compounds, 0.35% hits; inhibition of corepressor binding, % at 3.98 µM; Photoreceptor-specific nuclear receptor (Homo sapiens), Q9Y5X4; luciferase;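 active = inhibition above the mean of all tested compounds plus 3 SD, cut at about 70% in these data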;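 also: higher means lower luciferase signal from less NR2E3 corepressor binding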
# Rev-erbA mod: modulators of Rev-erb alpha DNA binding, primary screen, biochemical, FITC-DNA, fluorescence polarization, uHTS; Nuclear receptor subfamily 1 group D member 1 (Homo sapiens), P20393; Rev-erbα–FITC-DNA binding, 90 min; activity, % at 10 µM; 370,000 compounds, 0.79% hits;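 active = activity above about 14%, limit read from the data; passing the limit was not always enough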
# Target sequence (P20393 whole entry, looked up): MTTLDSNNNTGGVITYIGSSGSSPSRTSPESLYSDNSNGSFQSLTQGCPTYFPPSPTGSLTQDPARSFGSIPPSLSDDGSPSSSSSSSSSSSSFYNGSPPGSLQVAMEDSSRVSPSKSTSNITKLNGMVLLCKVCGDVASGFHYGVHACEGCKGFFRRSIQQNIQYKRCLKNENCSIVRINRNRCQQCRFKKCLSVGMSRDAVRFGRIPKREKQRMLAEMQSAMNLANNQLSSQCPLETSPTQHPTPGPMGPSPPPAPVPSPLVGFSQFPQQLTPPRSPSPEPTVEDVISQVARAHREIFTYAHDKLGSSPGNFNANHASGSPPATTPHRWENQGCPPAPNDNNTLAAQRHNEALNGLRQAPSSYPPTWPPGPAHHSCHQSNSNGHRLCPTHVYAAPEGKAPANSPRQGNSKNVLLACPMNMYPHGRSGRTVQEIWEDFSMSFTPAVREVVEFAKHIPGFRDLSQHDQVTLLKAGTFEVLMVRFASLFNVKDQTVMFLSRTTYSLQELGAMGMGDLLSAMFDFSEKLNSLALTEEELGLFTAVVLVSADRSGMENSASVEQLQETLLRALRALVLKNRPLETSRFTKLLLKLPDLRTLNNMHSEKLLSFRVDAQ
# Rev-erbA confirm: modulators of Rev-erb alpha DNA binding, confirmation, biochemical, FITC-DNA, fluorescence polarization, single point | shares compounds with Rev-erbA mod | 90 min | activation, % at 25 µM | 3,000 compounds, 61% hits;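 active = activation at or above a set limit, or at least 3 SD above the negative control mean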
# RORg counter: modulation of RORgamma DNA binding, dose response, counter-screen for Rev-erb alpha modulator project, biochemical, fluorescence polarization, FITC-DNA. IC50, µM. 910 compounds, 8% hits. purified RORgamma protein-FITC-DNA binding. shares compounds with Rev-erbA mod;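 active = Compounds whose fitted half-maximal concentration for disrupting protein-DNA binding is below 10 micromolar; the record names Rev-erb in its text, so the target is in doubt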
# Hits are given with their value; - = inactive; . = no result given.
SMILES,PG9 binder,NR2E3 ag-1,Neddyl block,NR2E3 ag-2,Rev-erbA mod,Rev-erbA confirm,others
CN(C)CCCNc1ccc(-c2cc(Nc3cccc(Cl)c3)ncn2)cn1,-,-,.,-,-,.,
O=C(CSc1nnc(-c2ccccc2NC(=O)c2ccccc2)o1)OC1CCCCC1,-,-,-,-,108.4,-,
O=C(Nc1cccnc1Cl)c1cc2c(s1)-c1ccccc1OC2,-,-,.,-,-,.,
CCOC(=O)c1[nH]c2ccc(OC)cc2c1NC(=O)c1ccc2c(c1)OCO2,-,-,-,-,-,.,
COc1ccc2oc(C(=O)OC(C)C(=O)Nc3ccc(N4CCOCC4)cc3)c(C)c2c1 (stereo not given),-,-,-,-,-,.,
Cc1ccc(-c2csc3nc[nH]c(=S)c23)cc1C,-,-,-,-,24,32,RORg counter=-
NC[C@H]1O[C@H](O[C@@H]2[C@H](O)[C@@H](O[C@H]3O[C@H](CO)[C@@H](O)[C@H](N)[C@H]3O)[C@H](N)C[C@@H]2N)[C@H](O)[C@@H](O)[C@@H]1O,.,.,.,.,-,.,
CC(=O)Nc1ccc(S(=O)(=O)N2CCN(Cc3nc4sc(C)c(C)c4c(=O)[nH]3)CC2)cc1,-,-,-,-,31,-,
CCn1c(SCCN2CCCCC2)nc2c1c(=O)n(C)c(=O)n2C,-,.,-,-,-,.,
Cc1ccc(S(=O)(=O)N2CCN(c3ncnc4scc(-c5ccc(F)cc5)c34)CC2)cc1,-,-,-,-,23.6,-,
O=C(Nc1nc(-c2cccs2)c(-c2cccs2)s1)C1CCCC1,-,.,-,-,80.3,113.9,RORg counter=-
Cc1ccc(OCC(=O)Nc2ccc(O)c(-c3nc4ccccc4o3)c2)cc1,-,-,-,-,102.6,38.4,RORg counter=-
COCCNc1nc2c(-c3cccc(C(F)(F)F)c3)nnn2c2ccccc12,-,-,-,-,52,18,
COc1cccc(N2CCN(c3ccc4nnc(CCC(=O)Nc5ccc(F)cc5)n4n3)CC2)c1,-,-,-,-,-,.,
CCOc1ccc(CCN2C(=S)N([C@@H](CC(C)C)CN3CCC[C@@H]3CN3C(=S)NC[C@@H]3Cc3ccccc3)C[C@@H]2Cc2ccc(O)cc2)cc1,-,.,-,-,-,.,
Cn1c(SCC(=O)c2ccc3c(c2)NC(=O)CO3)nc2ccccc21,-,-,-,-,36,24,
CCCC[n+]1ccn(-c2nc3c([N+](=O)[O-])cccc3n2C)c1,-,.,-,-,-,.,
Cc1c(Cc2ccc3c(c2)OCO3)sc(NC(=O)c2ccc3ccccc3c2)c1C(N)=O,-,-,-,-,23,-,
Fc1ccc(-c2nc3ccc(Br)cn3c2Cc2ccccc2)cc1,-,.,-,-,20,13,
O=C(CS(=O)Cc1ccco1)NC/C=C\COc1cc(CN2CCCCC2)ccn1 (stereo not given),.,.,.,.,-,.,
O=C(Nc1ccccn1)c1c(O)c2cccc3c2n(c1=O)CCC3,-,-,-,-,32.4,-,
COc1ccc(/C=C2\Cc3ccccc3C2=O)cc1OC,-,.,-,-,-,.,
COc1ccc(/C=C/C(=O)NCCN2CCOCC2)cc1OC,-,-,-,-,-,.,
N#Cc1c(-c2ccccc2)cc(-c2cccs2)nc1SCC(=O)O,-,-,-,-,-,.,
O=C(c1cc(-c2ccncc2)nc2ccccc12)N1CCCC(C(F)(F)F)C1 (stereo not given),-,.,-,-,-,.,
SMILES,PG9 binder,NR2E3 ag-1,Neddyl block,NR2E3 ag-2,Rev-erbA mod,Rev-erbA confirm,others
COc1ccc([C@H]2OC(=O)C[C@@H]2C(=O)N2CCN(c3ccccc3Cl)CC2)cc1OC,.,.,.,.,-,.,
CCCOc1ccc2oc(=O)c3c(c2c1)CCCN3C(=O)CN1CCN(C(=O)c2ccco2)CC1,.,-,.,.,.,.,
O=C(NCc1ccc2c(c1)OCO2)C1CCC(CNS(=O)(=O)c2cccc3nsnc23)CC1 (stereo not given),-,-,-,-,34,28,RORg counter=-
CCN1/C(=C/c2ccc3cc(C)cc(C)c3[n+]2CC)Sc2cc(C)ccc21,-,.,-,90.5,30.9,37.4,RORg counter=-
CCN(C(=O)c1ccco1)c1nnc(-c2ccc(OC)cc2)s1,-,-,-,-,25,-,
COc1ccc(-c2csc3nc(-c4ccc(C)cc4)oc(=O)c23)cc1OC,-,-,-,-,27.4,-,
O=C(OCC(=O)N1CCCc2ccccc21)c1cc(Cl)ccc1O,-,-,-,-,24,-,
COc1nc(-c2ccccc2)ccc1-c1noc(-c2ccccc2F)n1,-,-,-,-,29.5,-,
CCOC(=O)Cc1cc(=O)n2[nH]c(C)c(-c3ccc(Cl)cc3)c2n1,-,-,.,-,-,.,
Cc1ccccc1-c1nc2sc(C)c(C)c2c(=O)o1,-,-,-,-,18.0,-,
CCC(C)c1c(NS(=O)(=O)c2ccc(C)cc2)o[nH]c1=O (stereo not given),-,.,-,-,-,.,
CCOc1ccc(C(=O)Nc2cc(C)c3c(=O)oc4ccccc4c3n2)cc1,-,-,-,-,55,18,
CN1OC[C@@H]2CN(S(=O)(=O)c3ccccc3)[C@H](c3ccccc3Br)C[C@@H]21,-,.,-,-,-,.,
Cc1ccc(-n2nc3ccc(NC(=O)c4cccc([N+](=O)[O-])c4C)cc3n2)cc1,-,-,-,-,26,-,
Cc1ccc(-c2nc3ccccc3s2)cc1NC(=O)c1cc(-n2cnnc2)ccc1Cl,-,-,-,-,33,32,RORg counter=-
O=S1(=O)c2ccc(N3CCC[C@H]3CO)cc2O[C@H]2CCN1C2,.,.,.,.,-,.,
O=C(Nc1nccs1)c1c(O)c2cccc3c2n(c1=O)CCC3,-,-,.,.,36.5,29.7,
Cc1cc(=O)oc2cc(OCC3CC(c4ccc(N(C)C)cc4)=NO3)ccc12 (stereo not given),-,-,-,-,-,.,
CCOC(=O)N1CCC(n2c(SCC(=O)c3ccccc3)nc3ccsc3c2=O)CC1,-,-,-,-,37,55,RORg counter=-
O=C1COc2ccc(C(=O)CSc3nnc(Cc4ccccc4)o3)cc2N1,-,-,-,-,18,21,
COc1cc(C(C)=O)ccc1OCCCN1CCC(c2noc3cc(F)ccc23)CC1,.,.,.,.,-,.,
O=C1COc2ccc(C(=O)CSc3nc4ccccc4c(=O)n3-c3ccc(Cl)c(Cl)c3)cc2N1,-,-,-,-,26,-,
Fc1ccc(-c2nc3ccc(Br)cn3c2Cc2cccc(Cl)c2)cc1,-,.,-,-,28,14,
CCOC(=O)/C(C#N)=C/Nc1cc(F)ccc1C,-,-,-,-,-,.,

# Screening results deposited in PubChem BioAssay by several laboratories.
